In paper PMC7709506 (ESMO Open, 2020):
Entries after “also recorded” stand apart in the source; their conditions may differ.

Experiment: Safety and tolerability
Assay type: in vivo, human
Procedure, shortened: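 Open-label multicentre phase I/IIa trial in adults with advanced or metastatic solid tumours. Part 1 used 3+3 oral capsule escalation at 50–800 mg/day to define DLT and MTD. Part 2 gave tablets. Treatment continued until progression, intolerable AE or study end, with dose decisions by a safety monitoring board. AEs of special interest were monitored. The safety population was all dosed patients, summarised by dose level.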

Structure (SMILES): Cn1cc(-c2ccc3c(c2)ncn3-c2cc(NS(=O)(=O)C3CC3)cc(-c3ccc(F)cc3F)c2)cn1 [ODM-203]
- Decreased appetite (capsule 600 mg (n=30)): 9 (30.0) n (%)
- Diarrhoea (capsule 600 mg (n=30)): 17 (56.7) n (%)
- Dry mouth (capsule 600 mg (n=30)): 14 (46.7) n (%)
- Dry skin (capsule 600 mg (n=30)): 1 (3.3) n (%)
- Dysgeusia (capsule 600 mg (n=30)): 5 (16.7) n (%)
- Epistaxis (capsule 600 mg (n=30)): 8 (26.7) n (%)
- Fatigue (capsule 600 mg (n=30)): 10 (33.3) n (%)
- Hyperbilirubinaemia (capsule 600 mg (n=30)): 10 (33.3) n (%)
- Hyperphosphataemia (capsule 600 mg (n=30)): 6 (20.0) n (%)
- Hypertension (capsule 600 mg (n=30)): 5 (16.7) n (%)
- Jaundice (capsule 600 mg (n=30)): 10 (33.3) n (%)
- Mucosal inflammation (capsule 600 mg (n=30)): 1 (3.3) n (%)
- Myalgia (capsule 600 mg (n=30)): 4 (13.3) n (%)
- Nasal dryness (capsule 600 mg (n=30)): 5 (16.7) n (%)
- Nausea (capsule 600 mg (n=30)): 4 (13.3) n (%)
- Onycholysis (capsule 600 mg (n=30)): 6 (20.0) n (%)
- Palmar-plantar eryrthodysaestesia (capsule 600 mg (n=30)): 11 (36.7) n (%)
- Related AE (capsule 600 mg (n=30)): 30 (100) n (%)
- Related SAEs (capsule 600 mg (n=30)): 8 (26.7) n (%)
- Stomatitis (capsule 600 mg (n=30)): 11 (36.7) n (%)
- Vomiting (capsule 600 mg (n=30)): 2 (6.7) n (%)
- Weight decreased (capsule 600 mg (n=30)): 10 (33.3) n (%)
- patients with a DLT (punctate keratitis) (capsule 800 mg): 1 patient
- AE leading to death (capsule 800 mg (n=7)): 0 n (%)
- AE leading to discontinuation (capsule 800 mg (n=7)): 3 (42.9) n (%)
- AE leading to dose reduction (capsule 800 mg (n=7)): 0 n (%)
- AE leading to treatment interruption (capsule 800 mg (n=7)): 5 (71.4) n (%)
- Alopecia (capsule 800 mg (n=7)): 5 (71.4) n (%)
- Any AE (capsule 800 mg (n=7)): 7 (100) n (%)
- Arthralgia (capsule 800 mg (n=7)): 4 (57.1) n (%)
- Asthenia (capsule 800 mg (n=7)): 2 (28.6) n (%)
- Blood bilirubin increased (capsule 800 mg (n=7)): 3 (42.9) n (%)
- Conjugated bilirubin increased (capsule 800 mg (n=7)): 0 n (%)
- Decreased appetite (capsule 800 mg (n=7)): 1 (14.3) n (%)
- Diarrhoea (capsule 800 mg (n=7)): 4 (57.1) n (%)
- Dry skin (capsule 800 mg (n=7)): 1 (14.3) n (%)
- Dysgeusia (capsule 800 mg (n=7)): 1 (14.3) n (%)
- Epistaxis (capsule 800 mg (n=7)): 3 (42.9) n (%)
- Fatigue (capsule 800 mg (n=7)): 2 (28.6) n (%)
- Hyperbilirubinaemia (capsule 800 mg (n=7)): 4 (57.1) n (%)
- Hyperphosphataemia (capsule 800 mg (n=7)): 3 (42.9) n (%)
- Hypertension (capsule 800 mg (n=7)): 0 n (%)
- Jaundice (capsule 800 mg (n=7)): 2 (28.6) n (%)
- Mucosal inflammation (capsule 800 mg (n=7)): 0 n (%)
- Myalgia (capsule 800 mg (n=7)): 2 (28.6) n (%)
- Nasal dryness (capsule 800 mg (n=7)): 0 n (%)
- Nausea (capsule 800 mg (n=7)): 0 n (%)
- Onycholysis (capsule 800 mg (n=7)): 2 (28.6) n (%)
- Palmar-plantar eryrthodysaestesia (capsule 800 mg (n=7)): 1 (14.3) n (%)
- Related AE (capsule 800 mg (n=7)): 7 (100) n (%)
- Related SAEs (capsule 800 mg (n=7)): 1 (14.3) n (%)
- Stomatitis (capsule 800 mg (n=7)): 4 (57.1) n (%)
- Vomiting (capsule 800 mg (n=7)): 0 n (%)
- Weight decreased (capsule 800 mg (n=7)): 1 (14.3) n (%)
- maximum tolerated dose (MTD) (capsule, up to 800 mg once daily): not established; also recorded: not reached
- arthralgia grade 3 events (in vivo): two
- hypertension considered related to study treatment (in vivo): 14 patients
- hypertension events of grade 3 or higher (in vivo): three
- myalgia grade 3 (in vivo): two
- increased alanine transaminase levels (of 30 patients treated with 400 mg/day): three
- Hypertension (patients): 19%
- Myalgia (patients): 16.7%
- back pain (patients): 11.9%
- grade 3 hypertension (patients): 3.6%
- ocular events (patients): 19.0%
- AEs leading to dose reductions (patients, N=84): 10.7%
- AEs leading to treatment interruption (patients, N=84): 72.6%
- bilirubin increase-related events (patients, N=84): 75%
- diarrhoea (AE related to treatment) (patients, N=84): 50%
- dry mouth (AE related to treatment) (patients, N=84): 34.5%
- events resulting in treatment discontinuation (patients, N=84): 35.7%
- palmar-plantar eryrthrodysesthesia (AE related to treatment) (patients, N=84): 35.7%
- stomatitis (AE related to treatment) (patients, N=84): 40.5%
- AEs considered related to the treatment (share of AEs, all doses): 70.4%
- AEs grade 1 or 2 in severity (share of AEs, all doses): 89.2%
- AE leading to death (tablet 200 mg (n=3)): 0 n (%)
- AE leading to discontinuation (tablet 200 mg (n=3)): 0 n (%)
- AE leading to dose reduction (tablet 200 mg (n=3)): 0 n (%)
- AE leading to treatment interruption (tablet 200 mg (n=3)): 0 n (%)
- Alopecia (tablet 200 mg (n=3)): 1 (33.3) n (%)
- Any AE (tablet 200 mg (n=3)): 3 (100) n (%)
- Arthralgia (tablet 200 mg (n=3)): 1 (33.3) n (%)
- Asthenia (tablet 200 mg (n=3)): 0 n (%)
- Blood bilirubin increased (tablet 200 mg (n=3)): 2 (66.7) n (%)
- Conjugated bilirubin increased (tablet 200 mg (n=3)): 0 n (%)
- Decreased appetite (tablet 200 mg (n=3)): 1 (33.3) n (%)
- Diarrhoea (tablet 200 mg (n=3)): 0 n (%)
- Dry mouth (tablet 200 mg (n=3)): 1 (33.3) n (%)
- Dry skin (tablet 200 mg (n=3)): 0 n (%)
- Dysgeusia (tablet 200 mg (n=3)): 1 (33.3) n (%)
- Epistaxis (tablet 200 mg (n=3)): 0 n (%)
- Fatigue (tablet 200 mg (n=3)): 1 (33.3) n (%)
- Hyperbilirubinaemia (tablet 200 mg (n=3)): 0 n (%)
- Hyperphosphataemia (tablet 200 mg (n=3)): 0 n (%)
- Hypertension (tablet 200 mg (n=3)): 1 (33.3) n (%)
- Jaundice (tablet 200 mg (n=3)): 0 n (%)
- Mucosal inflammation (tablet 200 mg (n=3)): 0 n (%)
- Myalgia (tablet 200 mg (n=3)): 1 (33.3) n (%)
- Nasal dryness (tablet 200 mg (n=3)): 0 n (%)
- Nausea (tablet 200 mg (n=3)): 0 n (%)
- Onycholysis (tablet 200 mg (n=3)): 0 n (%)
- Palmar-plantar eryrthodysaestesia (tablet 200 mg (n=3)): 0 n (%)
- Related AE (tablet 200 mg (n=3)): 3 (100) n (%)
- Related SAEs (tablet 200 mg (n=3)): 0 n (%)
- Stomatitis (tablet 200 mg (n=3)): 1 (33.3) n (%)
- Vomiting (tablet 200 mg (n=3)): 0 n (%)
- Weight decreased (tablet 200 mg (n=3)): 0 n (%)
- AE leading to death (tablet 300 mg (n=3)): 0 n (%)
- AE leading to discontinuation (tablet 300 mg (n=3)): 0 n (%)
- AE leading to dose reduction (tablet 300 mg (n=3)): 1 (33.3) n (%)
- AE leading to treatment interruption (tablet 300 mg (n=3)): 1 (33.3) n (%)
- Alopecia (tablet 300 mg (n=3)): 1 (33.3) n (%)
- Any AE (tablet 300 mg (n=3)): 3 (100) n (%)
- Arthralgia (tablet 300 mg (n=3)): 2 (66.7) n (%)
- Asthenia (tablet 300 mg (n=3)): 3 (100) n (%)
- Blood bilirubin increased (tablet 300 mg (n=3)): 0 n (%)
- Conjugated bilirubin increased (tablet 300 mg (n=3)): 1 (33.3) n (%)
- Decreased appetite (tablet 300 mg (n=3)): 2 (66.7) n (%)
- Diarrhoea (tablet 300 mg (n=3)): 1 (33.3) n (%)
- Dry mouth (tablet 300 mg (n=3)): 1 (33.3) n (%)
- Dry skin (tablet 300 mg (n=3)): 1 (33.3) n (%)
- Dysgeusia (tablet 300 mg (n=3)): 1 (33.3) n (%)
- Epistaxis (tablet 300 mg (n=3)): 1 (33.3) n (%)
- Fatigue (tablet 300 mg (n=3)): 0 n (%)
- Hyperbilirubinaemia (tablet 300 mg (n=3)): 1 (33.3) n (%)
- Hyperphosphataemia (tablet 300 mg (n=3)): 1 (33.3) n (%)
- Hypertension (tablet 300 mg (n=3)): 0 n (%)
- Jaundice (tablet 300 mg (n=3)): 1 (33.3) n (%)
- Mucosal inflammation (tablet 300 mg (n=3)): 1 (33.3) n (%)
- Myalgia (tablet 300 mg (n=3)): 0 n (%)
- Nasal dryness (tablet 300 mg (n=3)): 1 (33.3) n (%)
- Nausea (tablet 300 mg (n=3)): 0 n (%)
- Onycholysis (tablet 300 mg (n=3)): 0 n (%)
- Palmar-plantar eryrthodysaestesia (tablet 300 mg (n=3)): 1 (33.3) n (%)
- Related AE (tablet 300 mg (n=3)): 3 (100) n (%)
- Related SAEs (tablet 300 mg (n=3)): 1 (33.3) n (%)
- Stomatitis (tablet 300 mg (n=3)): 0 n (%)
- Vomiting (tablet 300 mg (n=3)): 1 (33.3) n (%)
- Weight decreased (tablet 300 mg (n=3)): 2 (66.7) n (%)
- AE leading to death (tablet 400 mg (n=30)): 5 (16.7) n (%)
- AE leading to discontinuation (tablet 400 mg (n=30)): 9 (30.0) n (%)
- AE leading to dose reduction (tablet 400 mg (n=30)): 6 (20.0) n (%)
- AE leading to treatment interruption (tablet 400 mg (n=30)): 28 (93.3) n (%)
- Alopecia (tablet 400 mg (n=30)): 10 (33.3) n (%)
- Any AE (tablet 400 mg (n=30)): 30 (100) n (%)
- Arthralgia (tablet 400 mg (n=30)): 9 (30.0) n (%)
- Asthenia (tablet 400 mg (n=30)): 10 (33.3) n (%)
- Blood bilirubin increased (tablet 400 mg (n=30)): 15 (50.0) n (%)
- Conjugated bilirubin increased (tablet 400 mg (n=30)): 7 (23.3) n (%)
- Decreased appetite (tablet 400 mg (n=30)): 11 (36.7) n (%)
- Diarrhoea (tablet 400 mg (n=30)): 19 (63.3) n (%)
- Dry mouth (tablet 400 mg (n=30)): 12 (40.0) n (%)
- Dry skin (tablet 400 mg (n=30)): 7 (23.3 n (%)
- Dysgeusia (tablet 400 mg (n=30)): 10 (33.3) n (%)
- Epistaxis (tablet 400 mg (n=30)): 14 (46.7) n (%)
- Fatigue (tablet 400 mg (n=30)): 9 (30.0) n (%)
- Hyperbilirubinaemia (tablet 400 mg (n=30)): 11 (36.7) n (%)
- Hyperphosphataemia (tablet 400 mg (n=30)): 8 (26.7) n (%)
- Hypertension (tablet 400 mg (n=30)): 8 (26.7) n (%)
- Jaundice (tablet 400 mg (n=30)): 11 (36.7) n (%)
- Mucosal inflammation (tablet 400 mg (n=30)): 7 (23.3) n (%)
- Myalgia (tablet 400 mg (n=30)): 3 (10.0) n (%)
- Nasal dryness (tablet 400 mg (n=30)): 6 (20.0) n (%)
- Nausea (tablet 400 mg (n=30)): 7 (23.3) n (%)
- Onycholysis (tablet 400 mg (n=30)): 3 (10.0) n (%)
- Palmar-plantar eryrthodysaestesia (tablet 400 mg (n=30)): 15 (50.0) n (%)
- Related AE (tablet 400 mg (n=30)): 29 (96.7) n (%)
- Related SAEs (tablet 400 mg (n=30)): 4 (13.3) n (%)
- Stomatitis (tablet 400 mg (n=30)): 17 (56.7) n (%)
- Vomiting (tablet 400 mg (n=30)): 5 (16.7) n (%)
- Weight decreased (tablet 400 mg (n=30)): 5 (16.7) n (%)
